How the values were obtained:
Oryctolagus cuniculus [1] = species: Oryctolagus cuniculus; test: In vitro contraction of rabbit aorta strips.; type: functional, organism-based
Summary of the method: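 Rabbit aortic strips first contracted with 110 mM KCl to check viability and set maximal force. After washout and full relaxation, strips were equilibrated in 10 mM KCl, then given cumulative concentrations of test compound. EC50 is the concentration giving 50% of the prior 110 mM KCl maximal force.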

Oryctolagus cuniculus [2] = species: Oryctolagus cuniculus; test: In vitro inhibition of potassium-induced contractions in rabbit aorta strips.; type: functional, organism-based
Summary of the method: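 Rabbit aortic strips contracted with 110 mM KCl (equimolar replacement of NaCl), then exposed to cumulative concentrations of test compound.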

Row | Structure (SMILES) | EC50 (Oryctolagus cuniculus [1]; Oryctolagus cuniculus, Aorta) | IC50 (Oryctolagus cuniculus [2]; Oryctolagus cuniculus, Aorta) | EC50 (Oryctolagus cuniculus [1]) | IC50 (Oryctolagus cuniculus [2])
1 | CSC1=NC(c2ccccc2SC)C2=C(O)OCC2=N1 (stereo not given) | > 30 µM | > 30 µM |  | 
2 | CSC1=NC(c2cccc([N+](=O)[O-])c2SC)C2=C(O)OCC2=N1 (stereo not given) | > 30 µM | > 30 µM |  | 
3 | COC(=O)C1=C(C)N=C(SC)N[C@@H]1c1ccccc1SC | > 30 µM | 2.27 µM |  | 
4 | COC(=O)C1=C(C)N=C(SC)NC1c1cc([N+](=O)[O-])ccc1SC (stereo not given) | > 30 µM | 20 µM |  | 
5 | CSC1=NC2/C(=C(/O)OCCCCCSc3c2cccc3[N+](=O)[O-])C(C)=N1 (stereo not given) | > 30 µM | 0.036 µM |  | 
6 | CSC1=NC(c2cccc([N+](=O)[O-])c2)C2=C(O)OCC2=N1 (stereo not given) | > 30 µM | > 30 µM |  | 
7 | CSC1=NC(c2cc([N+](=O)[O-])ccc2SC)C2=C(O)OCC2=N1 (stereo not given) | > 30 µM | > 30 µM |  | 
8 | CSC1=NC2/C(=C(/O)OCCCCCSc3ccc([N+](=O)[O-])cc32)C(C)=N1 (stereo not given) | 2.9 µM | 26 µM |  | 
9 | COC(=O)C1=C(C)N=C(SC)NC1c1ccccc1SC (stereo not given) | > 30 µM | 20.6 µM |  | 
10 | COC(=O)C1=C(C)N=C(SC)NC1c1cccc([N+](=O)[O-])c1SC (stereo not given) | > 30 µM |  |  | 
11 | COC(=O)C1=C(C)N=C(SC)NC1c1cccc([N+](=O)[O-])c1 (stereo not given) | > 30 µM | 2.5 µM |  | 
12 | CO/C(O)=C1\C(C)=NC(C)=C([N+](=O)[O-])[C@H]1c1ccccc1C(F)(F)F | 0.046 µM | 17.1 µM |  | 
13 | COC(=O)C1=C(C)N=C(SC)N[C@H]1c1ccccc1SC | 3.55 µM | > 30 µM |  | 
14 | CCCCSc1ccccc1C1N=C(SC)NC2=C1C(=O)OC2 (stereo not given) | 17.3 µM | > 30 µM |  | 
15 | CSC1=NC2/C(=C(/O)OCCCCCSc3ccccc32)C(C)=N1 (stereo in doubt; 15b) |  |  | 0.82 µM | 3.9 µM
16 | CSC1=NC2/C(=C(/O)OCCCCCSc3ccccc32)C(C)=N1 (stereo in doubt; 15b-A) |  |  | > 30 µM | 0.1 µM
17 | CSC1=NC2/C(=C(/O)OCCCCCSc3ccccc32)C(C)=N1 (stereo in doubt; 15b-B) |  |  | 0.59 µM | > 30 µM
18 | COC(=O)C1=C(C)NC(C)=C(C(=O)OC)C1c1ccccc1[N+](=O)[O-] [NIFEDIPINE] | > 30 µM | 0.019 µM |  | 

From ChEMBL document CHEMBL1128711, “Calcium entry blockers and activators: conformational and structural determinants of dihydropyrimidine calcium channel modulators” (J Med Chem, 1995)
